Legend:
[1] = Inhibition of NOS in Sprague-Dawley rat brain homogenate assessed as conversion of oxy-hemoglobin to met-hemoglobin; type: tissue-based
Procedure, shortened: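 Brain of male Sprague-Dawley rat homogenised in HEPES/sucrose/EDTA/DTT with protease inhibitors and PMSF; the 12,000g supernatant is the enzyme source. Mix holds 500 µM HEPES, 250 µM CaCl2, homogenate from 2.36 mg tissue and 5% DMSO. Pre-incubated 3 min at 37 °C, then started with oxyHb 1.09 µM, NADPH 100 µM and L-arginine 100 µM. Scanned 390–430 nm every 10 s for 10 min; metHb taken as A401−A411. IC50 from rate versus log concentration.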

Rattus norvegicus = species on record: Rattus norvegicus; assay: Ratio of IC50 for aminoguanidine to IC50 for drug for NOS in Sprague-Dawley rat brain homogenate; type: tissue-based
Papio hamadryas [2] = species on record: Papio hamadryas; assay: Inhibition of MAOB from baboon liver at 100 uM by spectrophotometry
[3] = Inhibition of MAOB from baboon liver by spectrophotometry; design: species or system Papio hamadryas
Procedure, shortened: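 Mitochondrial fraction of baboon liver (no MAO-A activity, so no clorgyline), 0.15 mg protein/mL in 100 mM sodium phosphate pH 7.4. Substrate MMTP 50 µM, 4% DMSO final. Incubated 37 °C for 10 min, then stopped with perchloric acid and centrifuged. MMDP+ read at 420 nm. At least eight concentrations over 3 orders of magnitude; IC50 from sigmoidal fit, mean ± SEM of duplicates.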

[4] = Inhibition of recombinant NOS from rat brain
[5] = target: T1, Amine oxidase [flavin-containing] B (Mus musculus, UniProt Q8BW75); assay: Inhibition of mouse brain MAOB
T1 sequence (Q8BW75 whole entry): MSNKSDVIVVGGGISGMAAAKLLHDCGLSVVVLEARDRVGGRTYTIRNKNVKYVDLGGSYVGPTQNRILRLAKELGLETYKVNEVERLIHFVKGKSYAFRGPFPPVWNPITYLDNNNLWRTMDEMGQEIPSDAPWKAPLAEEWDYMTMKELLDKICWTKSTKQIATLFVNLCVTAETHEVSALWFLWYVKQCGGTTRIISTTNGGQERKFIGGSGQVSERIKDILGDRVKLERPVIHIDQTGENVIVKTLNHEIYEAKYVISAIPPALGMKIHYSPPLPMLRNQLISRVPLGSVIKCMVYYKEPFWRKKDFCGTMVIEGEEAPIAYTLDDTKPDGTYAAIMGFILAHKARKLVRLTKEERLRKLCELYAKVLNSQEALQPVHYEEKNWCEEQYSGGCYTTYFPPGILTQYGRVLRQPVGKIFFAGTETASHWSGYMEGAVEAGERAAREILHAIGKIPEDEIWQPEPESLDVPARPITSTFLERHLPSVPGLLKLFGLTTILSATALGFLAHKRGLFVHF

Papio hamadryas [6] = species on record: Papio hamadryas; assay: Inhibition of MAOB from baboon liver at 30 uM by spectrophotometry

Row | Structure (SMILES) | IC50 [1] | IC50 [3] | Ki [3] | also measured
1 | Cn1c(=O)c2nc(-c3ccccc3)cnc2n(C)c1=O | 443 µM |  |  | Ratio IC50 (Rattus norvegicus): 23; inhibition (Papio hamadryas [2]): 12.2%
2 | Cn1c(=O)c2nc(-c3cccc(Cl)c3)cnc2n(C)c1=O |  | 4.89 µM | 2.82 µM | 
3 | Cn1c(N)c(/N=C/c2cccc(Cl)c2)c(=O)n(C)c1=O | 6970 µM | 7.03 µM | 4.06 µM | 
4 | Nc1nc(N)c2c(n1)NCC(c1ccccc1)N2 (configuration not stated) |  |  |  | IC50 [4]: 6 µM
5 | Cn1c(=O)c2nc(/C=C/c3cccc(Cl)c3)cnc2n(C)c1=O | 1060 µM | 0.314 µM | 0.181 µM | 
6 | Cn1c(=O)c2c(nc(/C=C/c3cccc(Cl)c3)n2C)n(C)c1=O |  |  |  | Ki [5]: 0.1 µM
7 | Cn1c(N)c(/N=C/c2ccccc2)c(=O)n(C)c1=O | 467 µM |  |  | Ratio IC50 (Rattus norvegicus): 23; inhibition (Papio hamadryas [6]): 17.8%
8 | C[C@H](O)[C@H](O)C1CNc2nc(N)nc(N)c2N1 (some centres not stated) |  |  |  | Ki [4]: 0.013 µM
9 | Cn1c(N)c(/N=C/C=C/c2ccccc2)c(=O)n(C)c1=O |  | 12.1 µM | 6.96 µM | 
10 | Cn1c(N)c(/N=C/C=C/c2cccc(Cl)c2)c(=O)n(C)c1=O | 577 µM | 0.602 µM | 0.348 µM | 
